Compound activity: PubChem, several laboratories
Most compounds without a hit are left out; they make up all but 3.8% or so of the library.
NPY Y2 blocker: NPY-Y2 receptor antagonists, primary screen, cell-based. NPY-Y2 expressing cells, antagonist mode. 140,000 tested, 0.99% active. inhibition, % at 2.7 µM. Neuropeptide Y receptor type 2 (Homo sapiens), P49146; in the data active = inhibition above about 17%;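 also: 0% = vehicle with agonist challenge and 100% = reference antagonist with challenge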
Insulin prom inh: inhibitors of insulin promoter-driven GFP, primary screen, imaging, TRM-6 cells, eGFP reporter, cell count; reporter expression induced with tamoxifen; inhibition, % at 2 µM; 130,000 tested, 0.9% active; AID 1273, 2008;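 active = inhibition above the mean plus 3 SD, with well images judged a real hit on visual review, cut at about 60% in these data, passing the limit was not always enough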
NPY1 pot ag: NPY-Y1 receptor potentiators or agonists, primary screen, cell-based; NPY-Y1 expressing cells, potentiator/agonist activation; activation, % at 3.6 µM; 220,000 tested, 0.37% active; in the data active = activation above about 33%, passing the limit was not always enough;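 also: cells stimulated with NPY at EC10 then isoproterenol at EC100; 0% = low agonist plus stimulus and 100% = saturating agonist plus stimulus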
Target sequence (P25929 whole entry, looked up): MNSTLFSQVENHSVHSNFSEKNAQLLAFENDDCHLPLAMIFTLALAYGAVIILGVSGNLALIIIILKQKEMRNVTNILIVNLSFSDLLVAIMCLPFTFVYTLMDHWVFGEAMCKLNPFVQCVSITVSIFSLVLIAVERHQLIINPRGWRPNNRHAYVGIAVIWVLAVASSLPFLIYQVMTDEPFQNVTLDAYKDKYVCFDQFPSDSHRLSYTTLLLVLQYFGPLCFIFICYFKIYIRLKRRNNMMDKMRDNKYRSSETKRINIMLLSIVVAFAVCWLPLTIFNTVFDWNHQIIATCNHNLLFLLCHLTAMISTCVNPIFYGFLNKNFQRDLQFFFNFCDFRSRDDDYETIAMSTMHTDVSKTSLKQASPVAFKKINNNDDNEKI
RAM network inh: inhibitors of the yeast RAM network, primary screen, dse1pr::URA3 reporter, 5-FOA selection | S. cerevisiae dse1pr::URA3 reporter, 5-FOA growth OD615, 2 d; analog-sensitive cbk1-as2 kinase mutant strain | inhibition, % at 50 µM | 190,000 tested, 1.8% active | AID 868, 2007;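 active = inhibition above a set limit, 3 SD over mean compound inhibition, cut at about 8.4% in these data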;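 also: 0% = DMSO-only wells with no growth and 100% = 10 µM 1-NA-PP1 full growth; inhibition rescues growth on 5-FOA so higher OD means more RAM inhibition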
NPY2 pot ag: NPY-Y2 potentiators or agonists, primary screen, cell-based; Neuropeptide Y receptor type 2 (Homo sapiens), P49146; cells expressing NPY-Y2, potentiator/agonist read-out; activation, % at 3.6 µM; 220,000 tested, 0.45% active; AID 1359, 2008; in the data active = activation above about 27%;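 also: cells stimulated with NPY near EC25 plus isoproterenol at EC100; 0% = vehicle plus submaximal agonist and 100% = vehicle plus saturating agonist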
NPY-Y1 antag: NPY-Y1 receptor antagonists, primary screen, cell-based; inhibition, % at 3.6 µM; HEK293-CNG Y1 cells, membrane potential fluorescence; NPY at EC95, then isoproterenol; AID 1040, 2008; Neuropeptide Y receptor type 1 (Homo sapiens), P25929; 200,000 tested, 1% active;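 active = inhibition above the campaign mean inhibition of all tested compounds plus 3 SD, cut at about 20% in these data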;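 also: 0% = DMSO wells given NPY plus isoproterenol and 100% = isoproterenol alone without NPY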
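Assay system: HEK293 Y1/CNG channel cell line; Doses: single compound dose of 3.6 µM, 0.4% DMSO; Timing: dye 3 h, compound 60 min room temperature, stimulation 45 min; Technique: Membrane-potential fluorescent dye readout; Measure: % inhibition of NPY effect.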
An asterisk follows results filed as active; . = no result given.

SMILES	NPY Y2 blocker	Insulin prom inh	NPY1 pot ag	RAM network inh	NPY2 pot ag	NPY-Y1 antag
CC(C)n1c(C(F)(F)F)nc2cc(C(=O)N3CCCCC3)ccc21	.	.	-6	.	-8	.
Cc1cccc2nc(-c3ccco3)c(Nc3ccc4c(c3)OCO4)n12	.	.	-4	0	10	2
NC(=O)c1cccn1Cc1cccc(Cl)c1	1	42	95*	2	33*	-1
Cc1cc(C)nc(NC(=O)c2ccc(Cl)c([N+](=O)[O-])c2)n1	.	.	7	.	9	.
CC(=O)N1N=C(c2cccs2)CC1c1ccc(C)o1 (centres undefined)	.	82*	13	-2	17	3
O=C(COC(=O)C12CC3CC(CC(C3)C1)C2)Nc1ncc(Cl)cc1Cl	1	18	-10	5	0	-1
CCC(C)n1c(=S)[nH]c2ccccc2c1=O (centres undefined)	.	.	-4	0	1	0
O=C(NCc1ccc2c(c1)OCO2)c1ccc(CSCc2cccc(Cl)c2)o1	14	-61	-24	8.8*	-15	11
CC1CN(c2nc(-c3ccccc3)nc3ccccc23)CC(C)O1 (centres undefined)	4	92*	-4	0	-7	9
Cc1cccc(CC2S/C(=N/N=C/c3ccco3)N(c3ccccc3)C2=O)c1 (centres undefined)	1	10	-5	11*	-16	1
COC(=O)CSc1nc2ccc(NC(C)=O)cc2s1	2	.	68*	2	62*	-8
CC(C)N(C(=O)CSc1nnnn1-c1ccc2c(c1)OCO2)C(C)C	.	.	2	0	7	-1
O=C(Nc1ccccc1)c1cccc(S(=O)(=O)Oc2ccc([N+](=O)[O-])cc2)c1	4	-16	-19	10*	-8	5
Cc1[nH]n(-c2ccccc2)c(=O)c1N=Nc1ccc2c(c1)OCO2	.	-23	17	3	2	0
Cc1nn(-c2ccc([N+](=O)[O-])cc2)c2c1C(c1cccc(Br)c1)N1C(=N2)C(=O)Nc2ccccc21 (centres undefined)	-3	37	4	10*	16	3
Cc1cc(C(F)(F)F)nc(SCc2ccc(C(=O)O)o2)n1	2	73*	-1	1	9	-2
Cc1cc(N/N=C/c2ccccc2Cl)nc(NCc2ccccc2)n1	19*	.	-72	0	-14	25*
CC1CCN(S(=O)(=O)c2ccc(NC(=O)Cc3cccs3)cc2)CC1	4	13	12	9.1*	-10	4
COc1ccccc1CNC(=O)C1CCN(Cc2nc(-c3cccc(Cl)c3)oc2C)CC1	2	.	-6	1	5	7
CCOC(=O)C(NS(=O)(=O)c1ccc(Br)cc1)C(C)C (centres undefined)	1	.	-13	3	5	5
COc1ccc(CCNc2nc(-c3ccco3)cc(C(F)(F)F)n2)cc1OC	7	.	-13	10*	-11	8
CCOC(=O)c1cc2c(=O)n3ccccc3nc2n(C(C)C)c1=NC(=O)c1c(-c2c(F)cccc2Cl)noc1C	3	.	-6	10*	-3	1
Cc1ccc(NCc2nnc(SCC(=O)OC3CCCCC3)o2)c(C)c1	-1	18	41	4	2	-8
CC(/C=C1\N=C(SCc2ccccc2Cl)SC1=O)=C\c1ccccc1	1	38	3	10*	3	2
Cc1cccc(-n2ncc3c(Nc4c(C)n(C)n(-c5ccccc5)c4=O)ncnc32)c1	-2	100*	-22	7	3	0
SMILES	NPY Y2 blocker	Insulin prom inh	NPY1 pot ag	RAM network inh	NPY2 pot ag	NPY-Y1 antag
CCOC(=O)C1CCCN(C(c2ccccn2)c2c(C)[nH]c3ccccc23)C1 (centres undefined)	.	.	8	0	4	-5
CC1CCCN(CCCOc2ccc(Br)cc2Cl)C1 (centres undefined)	.	.	-7	2	-31	21*
CCOC(=O)CSc1nc2ccc(NC(=O)CSc3nnnn3Cc3ccccc3)cc2s1	-3	11	104*	9.5*	99*	-14
Cc1ccc(NC(=O)c2ccc3ccccc3n2)cc1S(=O)(=O)N1CCOCC1	.	-36	-1	8	-10	2
Cc1ccc(C2CC(C(F)(F)F)n3nc(C(=O)NCc4c(C)nn(C)c4C)c(Cl)c3N2)cc1 (centres undefined)	3	-15	48*	1	39*	-18
CCCN1C(=O)/C(=C/c2c(NCCCOC(C)C)nc3c(C)cccn3c2=O)SC1=S	2	-23	-9	9.4*	-3	3
CCCN1C(=O)/C(=C/c2c(N3CCNC(=O)C3CC(=O)OCC)nc3c(C)cccn3c2=O)SC1=S (centres undefined)	.	.	20	.	14	.
CCCCn1ccnc1C(=O)c1ccc(S(=O)(=O)N2CCCC2)cc1	.	.	7	.	7	.
COc1ccc(/C=C/C(=O)NC(=S)Nc2ccc(S(=O)(=O)Nc3cc(OC)ncn3)cc2)cc1	.	21	-9	8.7*	-12	-1
Cc1ccc(-n2cc(C(=O)c3ccccc3O)cn2)cc1	1	32	-18	6	-15	2
C/C(=N\OC(=O)NC(C)C)c1sc(-c2ccccc2)nc1C	3	-30	12	1	8	2
CC1(C)CC(/C=C/c2ccccc2)=Nc2ccccc2N1	.	.	11	.	3	.
CC(C)CCc1noc(CN2CCC(C(=O)N3CCOCC3)CC2)n1	.	.	11	.	-8	.
C=CCOc1ccc2c(c1)c(S(=O)(=O)c1ccc(C)cc1)cn2COC	0	0	19	9.9*	7	-8
CC(C)=CCN1CCN(Cc2c(C)nn(C)c2Cl)CC1CCO (centres undefined)	.	.	-6	1	-3	0
O=C(c1cccs1)N(Cc1ccco1)c1nc(-c2ccc(F)cc2)cs1	18*	22	1	6	8	14
CCOc1cc(/C=C2/C(=O)ON=C2C)ccc1OCc1ccccc1	.	-129	0	10*	-4	9
CCOc1ccc2nc(SCC(=O)NC(=O)C(C)C)sc2c1	.	100*	-3	1	5	-1
Cc1csc2c(N(C)CCO)ncnc12	.	.	11	.	-9	.
CCn1c(SCC(=O)Nc2nc3ccc(C)cc3s2)nc2c(c1=O)SC(C)C2 (centres undefined)	5	0	29	10*	13	-4
Cc1nc(Nc2ccc3c(c2)OCCO3)c2oc3ccccc3c2n1	7	67	-5	2	-28	6
